Data as given in ChEMBL document CHEMBL3046016, “Antifeedant and growth inhibitory effects of some neo-clerodane diterpenoids isolated from Clerodendron species (Verbenaceae) on Earias vitella and Spodoptera litura” (2003).

Columns and labels:
Assay type in all cases: functional
Earias vittella [1] = test: Insecticidal activity against male adult Earias vitella assessed as adult longevity time at 5 ug/cm3 administered through artificial diet containing Abelmoschus esculentus seed powder (reference value: 8.2 +/- 0.4 days)
Earias vittella [2] = test: Insecticidal activity against third-instar larval stage of Earias vitella assessed as total larval duration time at 5 ug/cm3 administered through artificial diet containing Abelmoschus esculentus seed powder (reference value: 8.2 +/- 0.48 days)
Earias vittella [3] = test: Insecticidal activity against adult Earias vitella assessed as adult deformity at 5 ug/cm3 administered through artificial diet containing Abelmoschus esculentus seed powder (reference value: 4%)
Spodoptera litura [4] = test: Insecticidal activity against female adult Spodoptera litura in compound-treated castor leaves assessed as adult longevity time at 5 ug/cm2 (reference value: 10 +/- 0.63 days)
Earias vittella [5] = test: Insecticidal activity against female adult Earias vitella assessed as adult longevity time at 10 ug/cm3 administered through artificial diet containing Abelmoschus esculentus seed powder (reference value: 8.6 +/- 0.48 days)
Spodoptera litura [6] = test: Antifeedant activity against third-instar larval stage of Spodoptera litura in compound-treated castor leaves assessed as decrease in diet consumption at 10 ug/cm2 after 24 hr by no-choice leaf disk assay relative to acetone-treated control; design: scale not given: the % may be the effect or the level left
In short: (§1)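 Larvae were reared on castor leaves at 25 ± 2 °C. In a no-choice test, compound in acetone was painted on the abaxial side of castor leaf disks and air-dried. Five freshly molted third-instar larvae, starved 4 h, were placed per Petri dish with wet cotton. There were five replicates. After 24 h, consumed leaf area was read on a leaf area meter. %AF = 100 − (treated/control)×100.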

Spodoptera litura [7] = test: Insecticidal activity against pupal stage of Spodoptera litura in compound-treated castor leaves assessed as pupal duration time at 5 ug/cm2 (reference value: 9.2 +/- 0.74 days)
Spodoptera litura [8] = test: Insecticidal activity against adult Spodoptera litura in compound-treated castor leaves assessed as adult deformity at 10 ug/cm2 relative to control
Spodoptera litura [9] = test: Insecticidal activity against third-instar larval stage of Spodoptera litura in compound-treated castor leaves assessed as total larval duration time at 5 ug/cm2 (reference value: 12.4 +/- 0.48 days)
Spodoptera litura [10] = test: Insecticidal activity against pupal stage of Spodoptera litura in compound-treated castor leaves assessed as pupal duration time at 10 ug/cm2 (reference value: 9.2 +/- 0.74 days)
Spodoptera litura [11] = test: Insecticidal activity against male adult Spodoptera litura in compound-treated castor leaves assessed as adult longevity time at 5 ug/cm2 (reference value: 9.4 +/- 0.48 days)
Spodoptera litura [12] = test: Insecticidal activity against third-instar larval stage of Spodoptera litura in compound-treated castor leaves assessed as larval mortality at 5 ug/cm2 relative to control
Spodoptera litura [13] = test: Insecticidal activity against male adult Spodoptera litura in compound-treated castor leaves assessed as adult longevity time at 10 ug/cm2 (reference value: 9.4 +/- 0.48 days)
Earias vittella [14] = test: Insecticidal activity against adult Earias vitella assessed as adult emergence at 5 ug/cm3 administered through artificial diet containing Abelmoschus esculentus seed powder (reference value: 88%)
Earias vittella [15] = test: Insecticidal activity against pupal stage of Earias vitella assessed as pupal mortality at 10 ug/cm3 administered through artificial diet containing Abelmoschus esculentus seed powder (reference value: 8%)
Spodoptera litura [16] = test: Insecticidal activity against female adult Spodoptera litura in compound-treated castor leaves assessed as adult longevity time at 10 ug/cm2 (reference value: 10 +/- 0.63 days)
Spodoptera litura [17] = test: Insecticidal activity against adult Spodoptera litura in compound-treated castor leaves assessed as adult deformity at 5 ug/cm2 relative to control
Spodoptera litura [18] = test: Antifeedant activity against third-instar larval stage of Spodoptera litura in compound-treated castor leaves assessed as decrease in diet consumption at 5 ug/cm2 after 24 hr by no-choice leaf disk assay relative to acetone-treated control; design: scale not given: the % may be the effect or the level left; in short: as §1
Earias vittella [19] = test: Insecticidal activity against third-instar larval stage of Earias vitella assessed as total larval duration time at 10 ug/cm3 administered through artificial diet containing Abelmoschus esculentus seed powder (reference value: 8.2 +/- 0.48 days)
Earias vittella [20] = test: Insecticidal activity against adult Earias vitella assessed as adult deformity at 10 ug/cm3 administered through artificial diet containing Abelmoschus esculentus seed powder (reference value: 4%)
Earias vittella [21] = test: Insecticidal activity against male adult Earias vitella assessed as adult longevity time at 10 ug/cm3 administered through artificial diet containing Abelmoschus esculentus seed powder (reference value: 8.2 +/- 0.4 days)
Earias vittella [22] = test: Insecticidal activity against female adult Earias vitella assessed as adult longevity time at 5 ug/cm3 administered through artificial diet containing Abelmoschus esculentus seed powder (reference value: 8.6 +/- 0.48 days)
Spodoptera littoralis = test: Antifeedant activity against Spodoptera littoralis assessed as decrease in diet consumption at 50 ppm after 2 hr by leaf disk assay relative to control; design: scale not given: the % may be the effect or the level left
Spodoptera litura [23] = test: Insecticidal activity against adult Spodoptera litura in compound-treated castor leaves assessed as adult emergence at 5 ug/cm2 relative to control
Earias vittella [24] = test: Insecticidal activity against adult Earias vitella assessed as adult emergence at 10 ug/cm3 administered through artificial diet containing Abelmoschus esculentus seed powder (reference value: 88%)
Earias vittella [25] = test: Insecticidal activity against pupal stage of Earias vitella assessed as pupal duration time at 5 ug/cm3 administered through artificial diet containing Abelmoschus esculentus seed powder (reference value: 6.4 +/- 0.21 days)
Earias vittella [26] = test: Insecticidal activity against third-instar larval stage of Earias vitella assessed as larval mortality at 5 ug/cm3 administered through artificial diet containing Abelmoschus esculentus seed powder (reference value: 4%)
Spodoptera litura [27] = test: Insecticidal activity against pupal stage of Spodoptera litura in compound-treated castor leaves assessed as pupal weight at 5 ug/cm2 (reference value: 302.4 +/- 5.9 mg)
Earias vittella [28] = test: Antifeedant activity against third-instar larval stage of Earias vitella assessed as decrease in diet consumption at 5 ug/cm3 administered through artificial diet containing Abelmoschus esculentus seed powder after 24 hr relative to acetone-treated control; design: scale not given: the % may be the effect or the level left
In short: (§2)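 Artificial diet was modified Klein medium with bhendi (Abelmoschus esculentus) seed powder in place of alfalfa. Compound in acetone was mixed into bhendi meal 12 h before diet preparation so the solvent evaporated. One 3 g diet cube was given to five freshly molted third-instar larvae in a muslin-covered container. After 24 h the cubes were weighed. %AF = 100 − (treated/control)×100.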

Earias vittella [29] = test: Insecticidal activity against pupal stage of Earias vitella assessed as pupal weight at 5 ug/cm3 administered through artificial diet containing Abelmoschus esculentus seed powder (reference value: 88.2 +/- 4.01 mg)
Earias vittella [30] = test: Insecticidal activity against pupal stage of Earias vitella assessed as pupal weight at 10 ug/cm3 administered through artificial diet containing Abelmoschus esculentus seed powder (reference value: 88.2 +/- 4.01 mg)
Spodoptera litura [31] = test: Insecticidal activity against third-instar larval stage of Spodoptera litura in compound-treated castor leaves assessed as larval mortality at 10 ug/cm2 relative to control
Spodoptera litura [32] = test: Insecticidal activity against pupal stage of Spodoptera litura in compound-treated castor leaves assessed as pupal mortality at 10 ug/cm2 relative to control
Earias vittella [33] = test: Antifeedant activity against third-instar larval stage of Earias vitella assessed as decrease in diet consumption at 10 ug/cm3 administered through artificial diet containing Abelmoschus esculentus seed powder after 24 hr relative to acetone-treated control; design: scale not given: the % may be the effect or the level left; in short: as §2
Spodoptera litura [34] = test: Insecticidal activity against adult Spodoptera litura in compound-treated castor leaves assessed as adult emergence at 10 ug/cm2 relative to control
Earias vittella [35] = test: Insecticidal activity against pupal stage of Earias vitella assessed as pupal mortality at 5 ug/cm3 administered through artificial diet containing Abelmoschus esculentus seed powder (reference value: 8%)
Spodoptera litura [36] = test: Insecticidal activity against third-instar larval stage of Spodoptera litura in compound-treated castor leaves assessed as total larval duration time at 10 ug/cm2 (reference value: 12.4 +/- 0.48 days)
Earias vittella [37] = test: Insecticidal activity against pupal stage of Earias vitella assessed as pupal duration time at 10 ug/cm3 administered through artificial diet containing Abelmoschus esculentus seed powder (reference value: 6.4 +/- 0.21 days)
Spodoptera litura [38] = test: Insecticidal activity against pupal stage of Spodoptera litura in compound-treated castor leaves assessed as pupal weight at 10 ug/cm2 (reference value: 302.4 +/- 5.9 mg)
Spodoptera litura [39] = test: Insecticidal activity against pupal stage of Spodoptera litura in compound-treated castor leaves assessed as pupal mortality at 5 ug/cm2 relative to control
Earias vittella [40] = test: Insecticidal activity against third-instar larval stage of Earias vitella assessed as larval mortality at 10 ug/cm3 administered through artificial diet containing Abelmoschus esculentus seed powder (reference value: 4%)

CC(=O)OC[C@@]12[C@@H](OC(C)=O)C[C@@H](C)[C@](C)([C@@H]3C[C@H]4C=CO[C@H]4O3)[C@H]1CCC[C@]21CO1 [CLERODIN]
Time (Earias vittella [1]): 6.6 days
Time (Earias vittella [2]): 9.4 days
Activity (Earias vittella [3]): 4%
Time (Spodoptera litura [4]): 8 days
Time (Earias vittella [5]): 6.6 days
Activity (Spodoptera litura [6]): 80%
Time (Spodoptera litura [7]): 10.9 days
Activity (Spodoptera litura [8]): 9.6%
Time (Spodoptera litura [9]): 14.3 days
Time (Spodoptera litura [10]): 11.6 days
Time (Spodoptera litura [11]): 8.4 days
mortality at 5 µg/cm2 (Spodoptera litura [12]): 24.5%
Time (Spodoptera litura [13]): 8 days
Activity (Earias vittella [14]): 68.6%
mortality (Earias vittella [15]): 32%
Time (Spodoptera litura [16]): 7 days
Activity (Spodoptera litura [17]): 8%
Activity (Spodoptera litura [18]): 72%
Time (Earias vittella [19]): 9.9 days
Activity (Earias vittella [20]): 8%
Time (Earias vittella [21]): 6.4 days
Time (Earias vittella [22]): 6.8 days
Activity (Spodoptera littoralis): 100%
Activity (Spodoptera litura [23]): 64%
Activity (Earias vittella [24]): 60%
Time (Earias vittella [25]): 7.2 days
mortality (Earias vittella [26]): 4%
Activity (Spodoptera litura [27]): 270.2 mg
Activity (Earias vittella [28]): 62.87%
Activity (Earias vittella [29]): 60.4 mg
Activity (Earias vittella [30]): 58 mg
mortality at 10 µg/cm2 (Spodoptera litura [31]): 35.2%
mortality at 10 µg/cm2 (Spodoptera litura [32]): 27%
Activity (Earias vittella [33]): 72.13%
Activity (Spodoptera litura [34]): 63.2%
mortality (Earias vittella [35]): 28.5%
Time (Spodoptera litura [36]): 14.8 days
Time (Earias vittella [37]): 8 days
Activity (Spodoptera litura [38]): 250.2 mg
mortality at 5 µg/cm2 (Spodoptera litura [39]): 27%
mortality (Earias vittella [40]): 8%
